Reference: ChEMBL document CHEMBL1124806, “Synthesis of quaternary amine ether lipids and evaluation of neoplastic cell growth inhibitory properties” (J Med Chem, 1990)

What was measured:
HL-60 [1] = assay: Inhibition of neoplastic cell proliferation in the HL-60 human promyelocytic leukemia cells; format: functional; details: read-out: ID50 (the source's name)
Method in brief: (§1)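 HL-60 cells are kept in RPMI 1640 with 10% FBS and 2 mM glutamine under 5% CO2. They are seeded at 5 × 10^5 cells/mL with a range of lipid concentrations, diluted into medium from 1 mg/mL ethanol stocks. After 48 h, viable cells are counted by hemocytometer with trypan blue. ID50 values are averaged, and SD is taken from the averaged ID50s.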

HL-60 [2] = assay: Inhibition of neoplastic cell proliferation with the HL-60 human promyelocytic leukemia cells; format: functional; details: read-out: ID50 (the source's name); method in brief: as §1
Protein kinase C (PKC) = assay: Inhibition of Protein Kinase C (PKC) isolated from HL-60 human promyelocytic leukemia cells; format: cell-free
Method in brief: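 Partially purified PKC from HL-60 cells, pH 7.5, in 25 mM Tris, 10 mM MgCl2, 0.1 mM CaCl2, 40 μg/mL histone, 20 μg/mL phosphatidylserine, 2.5 μM OAG, and 10 μM ATP with [γ-32P]ATP. Analogue in ethanol is added before the enzyme starts the reaction, with a 0.1% ethanol control. The reaction runs 20 min at 30 °C and is stopped with BSA and ice-cold 25% TCA. Filter-bound 32P-histone is counted; duplicates.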

| Compound | IC50 (HL-60 [1]) | IC50 (HL-60 [2]) | IC50 (Protein kinase C (PKC)) |
| --- | --- | --- | --- |
| CCCCCCCCCCCCCCCCOCC(C[n+]1ccccc1)OCC (stereo unspecified) | 1010 nM |  |  |
| CCCCCCCCCCCCCCCCOCC(C[N+](C)(C)C)OC.[Br-] (stereo unspecified) | 1590 nM |  | > 40000 nM |
| CCCCCCCCCCCCCCCCSCC(C[N+](C)(C)C)OC.[Br-] (stereo unspecified) | 2200 nM |  | 25000 nM |
| CCCCCCCCCCCCCCCCCCOCC(COCCCC[N+](C)(C)C)OCC (stereo unspecified) | 1260 nM |  |  |
| CCCCCCCCCCCCCCCCOCC(C[N+](CC)(CC)CC)OCC (stereo unspecified) | 680 nM |  |  |
| CCCCCCCCCCCCCCCCOCCC[n+]1ccccc1.[Br-] | 820 nM |  | > 40000 nM |
| CCCCCCCCCCCCCCCCOCC(C[N+]1(C)CCC(O)CC1)OCC (stereo unspecified) | 2720 nM |  |  |
| CCCCCCCCCCCCCCCCSCC(COCCCC[N+](C)(C)C)OCC (stereo unspecified) | 1830 nM |  |  |
| CCCCCCCCCCCCCCCCOCC(COCCCCCCCCCC[N+](C)(C)C)OC (stereo unspecified) | 3790 nM |  |  |
| CC1(C)OCC(C[N+](C)(C)CCO)O1 (stereo unspecified) | > 10000 nM |  |  |
| CCCCCCCCCCCCCCCCOCC(COCCCC[n+]1ccccc1)OCC (stereo unspecified) | 780 nM |  |  |
| CCCCCCCCCCCCCCCCCCOCC(COP(=O)([O-])OCC[N+](C)(C)C)OC (stereo unspecified) [EDELFOSINE] | 2010 nM |  | 12000 nM |

Now from value to molecule:

| IC50 (HL-60 [1]) | IC50 (HL-60 [2]) | IC50 (Protein kinase C (PKC)) | Compound |
| --- | --- | --- | --- |
|  | 4660 nM |  | CCCCCCCCCCCCCCCCSCC(C[N+](C)(C)CCO)OC (stereo unspecified) |
| 3350 nM |  | 5000 nM | CCCCCCCCCCCCCCCCCCSCC(C[N+](C)(C)CCCO)OC.[I-] (stereo unspecified) |
|  | 3720 nM |  | CCCCCCCCCCCCCCCCSCC(C[N+](C)(C)CCO)OCC (stereo unspecified) |
| 1850 nM |  | 31000 nM | CCCCCCCCCCCCCCCCOCC(COCC[N+](C)(C)C)OC.[Br-] (stereo unspecified) |
| 1560 nM |  |  | CCCCCCCCCCCCCCCCOCCCOCCCC[N+](C)(C)C |
| 1610 nM |  | > 40000 nM | CCCCCCCCCCCCCCCCOCCC[N+](C)(C)C.[Br-] |
| 2820 nM |  |  | CCCCCCCCCCCCCCCCCC1OCC(COCCCC[N+](C)(C)C)O1 (stereo unspecified) |
| 6470 nM |  | 13000 nM | CCCCCCCCCCCCCCCCCC1OCC(C[N+](C)(C)CCCO)O1.[Br-] (stereo unspecified) |
|  | 2950 nM |  | CCCCCCCCCCCCCCCCSCC(C[N+](C)(C)CCCO)OCC (stereo unspecified) |
| 1860 nM |  | > 40000 nM | CCCCCCCCCCCCCCCCOCC(COCCCC[N+](C)(C)C)OCC.[Br-] (stereo unspecified) |
| 1750 nM |  | > 40000 nM | CCCCCCCCCCCCCCCCOCC(COCCCCCC[N+](C)(C)C)OC.[Br-] (stereo unspecified) |
| 2300 nM |  | > 40000 nM | CCCCCCCCCCCCCCCCOCC(COCCCC[N+](C)(C)C)OC.[Br-] (stereo unspecified) |
| 1200 nM |  |  | CCCCCCCCCCCCCCCCOCC(COCCC[N+](C)(C)C)OC (stereo unspecified) |
